Assay outcomes: PubChem BioAssay, several laboratories
Most compounds without a hit are left out; they make up all but 1.2% or so of the library.
PfGluPho inh: PfG6PD enzyme inhibitors, primary screen, biochemical, fluorescence intensity, uHTS. glucose-6-phosphate dehydrogenase-6-phosphogluconolactonase (Plasmodium falciparum 3D7). PfGluPho enzyme, NADPH resazurin-diaphorase fluorescence. inhibition, % at 20 µM. 350,000 tested, 0.78% active;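 active = inhibition reaching at least a set limit at 20 µM in the primary screen, cut at about 59% in these data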;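 note: 0% = DMSO wells with substrate and 100% = DMSO wells lacking glucose-6-phosphate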
Tb hexokinase: Trypanosoma brucei hexokinase 1 inhibitors, primary screen, biochemical, G6PDH-coupled NADH absorbance, MLSCN library. recombinant TbHK1, G6PDH-coupled NADH A340. hexokinase 1 [Trypanosoma brucei]. 220,000 tested, 0.11% active. inhibition, % at 10 µM;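 active = inhibition of 50% or more in the single-dose primary screen; inactive = inhibition below 50%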
Diaph inh CS: diaphorase inhibitors and chemical oxidizers, primary screen, counter-screen for diaphorase-coupled primary assays, biochemical, uHTS, resorufin fluorescence. diaphorase resazurin-to-resorufin fluorescence, NADH, 16 min; bacterial (C. kluyveri) enzyme, not human. inhibition, % at 20 µM. 190,000 tested, 0.69% active. AID 1217, 2008;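 active = primary screen inhibition at 20 µM above a set limit, cut at about 50% in these data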;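 note: plate controls were DMSO with full reaction for no effect and wells lacking NADH for full effect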
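Assay system: diaphorase enzyme from Clostridium kluyveri. Quantity: enzyme working solution with 0.14 U/mL diaphorase. Schedule: reaction incubation of 16 min at room temperature. Technique: resorufin fluorescence, excitation 544 nm, emission 590 nm. Controls: No-NADH positive control and DMSO neutral control.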
HKDC1 inh: HKDC1 hexokinase inhibitors, primary screen, biochemical, fluorescence, uHTS | 340,000 tested, 0.16% active | recombinant HKDC1, G6PDH/diaphorase resazurin coupled fluorescence | AID 493160, 2011 | Q2TB90 | inhibition, % at 20 µM;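 active = inhibition above about 35% when tested at 20 µM, limit read from the data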;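 note: plate controls were DMSO wells with enzyme for no effect and DMSO wells lacking enzyme for full effect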
Target sequence (Q2TB90 whole entry, looked up): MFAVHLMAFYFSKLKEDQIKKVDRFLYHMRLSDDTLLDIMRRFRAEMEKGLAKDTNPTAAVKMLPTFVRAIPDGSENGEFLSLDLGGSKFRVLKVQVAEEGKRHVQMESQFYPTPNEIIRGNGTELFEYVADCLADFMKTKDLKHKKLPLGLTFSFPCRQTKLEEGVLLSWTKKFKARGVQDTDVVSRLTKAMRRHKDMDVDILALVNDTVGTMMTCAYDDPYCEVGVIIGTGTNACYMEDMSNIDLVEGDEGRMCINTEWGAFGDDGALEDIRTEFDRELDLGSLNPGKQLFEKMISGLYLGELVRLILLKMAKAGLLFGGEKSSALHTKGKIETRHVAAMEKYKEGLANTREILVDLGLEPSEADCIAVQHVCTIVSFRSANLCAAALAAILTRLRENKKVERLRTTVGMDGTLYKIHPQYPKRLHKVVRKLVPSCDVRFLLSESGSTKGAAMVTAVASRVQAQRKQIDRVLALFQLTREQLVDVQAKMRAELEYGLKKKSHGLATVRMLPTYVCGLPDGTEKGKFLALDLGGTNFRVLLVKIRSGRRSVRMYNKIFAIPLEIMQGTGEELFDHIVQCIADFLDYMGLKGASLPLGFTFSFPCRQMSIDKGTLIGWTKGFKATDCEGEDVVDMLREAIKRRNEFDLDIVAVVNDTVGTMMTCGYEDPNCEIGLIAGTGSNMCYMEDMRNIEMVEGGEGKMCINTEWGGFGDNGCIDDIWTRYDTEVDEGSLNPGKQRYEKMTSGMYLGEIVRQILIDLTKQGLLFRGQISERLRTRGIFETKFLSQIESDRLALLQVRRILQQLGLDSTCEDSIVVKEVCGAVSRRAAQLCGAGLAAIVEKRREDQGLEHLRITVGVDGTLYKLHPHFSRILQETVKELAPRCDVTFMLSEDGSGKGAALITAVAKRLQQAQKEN
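Assay system: recombinant HKDC1 hexokinase; detection: coupled resazurin fluorescence, excitation 525 nm, emission 613 nm; benchmarks: DMSO-plus-enzyme-mix negative control, buffer-substituted positive control; compound dosing: single 20 µM dose; schedule: 90 min at room temperature in dark; also added: glucose plus 1 mM ATP as hexokinase substrates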
G6PDH counter: L. mesenteroides G6PDH inhibitors, counter-screen for G6PDH-coupled screening assays, biochemical, Leuconostoc mesenteroides enzyme. glucose-6-phosphate dehydrogenase [Leuconostoc mesenteroides]. Purified L. mesenteroides G6PDH, diaphorase/resazurin coupled fluorescence, 45 min. inhibition, % at 5 µM. 200,000 tested, 0.12% active; in the data active = inhibition above about 50%
PfGluPho conf: PfG6PD inhibitors, hit retest, confirmation, biochemical, fluorescence intensity, single concentration. 2,400 tested, 34% active. inhibition, % at 20 µM. recombinant PfGluPho, NADPH-diaphorase-resazurin fluorescence. shares compounds with PfGluPho inh;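 active = inhibition of at least 50% at 20 µM in any single replicate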;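 note: 0% = DMSO with substrate and 100% = DMSO lacking glucose-6-phosphate substrate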
Diaph ctr 10uM: diaphorase inhibitors and chemical oxidizers, confirmation, counter-screen for P. falciparum G6PD inhibitor project, biochemical, fluorescence intensity, 10 µM NADPH. shares compounds with PfGluPho inh. diaphorase-coupled resazurin reduction, NADPH 10 uM. inhibition, % at 20 µM. 820 tested, 39% active;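 active = average inhibition reaching 50% or more with the compound at 20 µM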;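 note: resorufin red fluorescence formed as diaphorase reduces resazurin using NADPH; 0% = DMSO with enzyme and 100% = DMSO without enzyme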
Diaphorase 30uM: diaphorase inhibitors and chemical oxidizers, confirmation, counter-screen for P. falciparum G6PD inhibitor project, biochemical, fluorescence intensity, 30 µM NADPH; AID 504863, 2011; shares compounds with PfGluPho inh; inhibition, % at 20 µM; Diaphorase/resazurin coupled assay, resorufin fluorescence; 820 tested, 29% active;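 active = inhibition averaging 50% or more, tested at 20 µM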;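 note: 0% = DMSO with enzyme and 100% = DMSO wells lacking diaphorase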
Numbers without * were called inactive; · = no result shown.

SMILES	PfGluPho inh	Tb hexokinase	Diaph inh CS	HKDC1 inh	G6PDH counter	PfGluPho conf	others
CCN(C(=O)CN1CCN(c2ccc(O)cc2)CC1)c1c(N)n(Cc2ccccc2)c(=O)[nH]c1=O	73*	3	34	10	15	36
CCCC(=O)Nc1sc(Cc2ccccc2)c(C)c1C(N)=O	59*	4	26	-27	19	25
COc1ccc(-c2nn(-c3ccccc3)cc2C(=O)NCC2CCCO2)cc1 (stereo not drawn)	3	·	·	-1	·	·
COc1ccc(NC(=O)c2ccc3[nH]c(C)c(C)c3c2)cc1	68*	·	·	-1	·	28
O=C(NNC(=S)NCCc1ccccc1)c1ccc(Br)s1	7	-6	2	-1	3	·
O=S(c1ccccc1O)S(=O)c1ccccc1O (stereo not drawn)	94*	·	·	-2	·	75*	Diaph ctr 10uM=-15;Diaphorase 30uM=-9
Cc1ccc(/C=C/C(=O)Nc2ccc([N+](=O)[O-])cc2)o1	88*	-17	12	0	14	45
C(=Cc1c[nH]c2ccccc12)c1nccc2ccccc12	65*	·	·	10	·	4
CN(C(=S)Nc1cccnc1)c1ccc(O)cc1	67*	5	43	5	12	2
O=C(NC1CC1)c1ccccc1	0	·	·	·	·	·
O=c1c(=O)n(CCO)n(CCO)c(=O)n1CCO	-22	·	·	·	·	·
CCN(CC)S(=O)(=O)c1ccc(NC=C(C#N)C#N)cc1	-11	-74	·	-8	·	·
Oc1ccc(/C=N/N2CCOCC2)c(O)c1O	87*	-5	69*	1	52*	48
CCN(CC)C(=O)C1=C(C)N(Cc2ccc(C(C)(C)C)cc2)C(=O)C(CC(=O)NCc2ccco2)C1 (stereo not drawn)	23	·	·	·	·	·
CCc1ccc2c(CC(=O)Nc3cccc(S(=O)(=O)N4CCOCC4)c3)coc2c1	10	·	·	0	·	·
O=C1NC(Cc2ccc(O)cc2)c2nc3ccc(F)cc3c(=O)n2-c2cc3ccccc3cc21 (stereo not drawn)	4	·	·	·	·	·
COc1ccc(C(=O)NCC(c2ccco2)N(C)C)cc1S(=O)(=O)NCc1ccc(Cl)cc1 (stereo not drawn)	18	·	·	-2	·	·
CC1CCN(C(=S)c2ccccc2O)CC1	64*	0	2	2	29	17
COc1ccc(CN(C)S(=O)(=O)c2nnc(NC(=O)c3cccc(OC)c3)s2)cc1	96*	·	·	11	·	62*	Diaph ctr 10uM=56*;Diaphorase 30uM=60*
COc1ccccc1/C=N/NC(=O)CSc1cc(C)nc2ccccc12	83*	-9	·	-1	12	68*	Diaph ctr 10uM=69*;Diaphorase 30uM=53*
O=c1cnnc(N/N=C/c2ccccn2)[nH]1	46	-30	·	6	·	27
O=C(Nc1ccc(Oc2cccnc2)cc1)c1cccc([N+](=O)[O-])c1	61*	25	15	4	3	29
COc1cc(CNc2ccc(N3CCCC3)cc2)cc(Cl)c1OC	75*	-4	55*	16	41	76*	Diaph ctr 10uM=8;Diaphorase 30uM=14
COc1cccc(CNc2ccc3[nH]c(=O)[nH]c3c2)c1OCc1ccccc1Cl	65*	·	·	15	·	50*	Diaph ctr 10uM=-3;Diaphorase 30uM=0
[O-]/[N+](=C\c1ccccc1)c1ccc(Br)cc1	84*	·	·	-1	·	91*	Diaph ctr 10uM=72*;Diaphorase 30uM=38
